ChEMBL document CHEMBL1125917, “Synthesis of halogen-substituted 1,5-benzothiazepine derivatives and their vasodilating and hypotensive activities” (1991)

Tests used:
Canis familiaris [1] = species: Canis familiaris; test: Antihypertensive activity expressed as the ratio of the potency evaluated by increased vertebral blood flow (VBF) to that of diltiazem.; assay type: functional, Canis lupus familiaris
In short: (§1)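 Anesthetized dogs; compounds given intraarterially. Vertebral blood flow recorded, and a dose-response curve built from peak responses. Potency given as ratio to diltiazem, calculated from the dose-response curves. Half duration is the time, in minutes, that blood flow stays at one-half of the maximum change.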

Cavia porcellus [2] = species: Cavia porcellus; test: Increase in the coronary blood flow (CBF) was determined in isolated guinea pig heart at a dose of 30 ug/heart; assay type: functional, Artery
In short: (§2)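 Hartley guinea pig hearts perfused by the Langendorff method with modified Locke-Ringer solution containing defibrinated rabbit blood, at 40 cm H2O and 29 ± 1 °C. Compounds in saline injected into the aortic cannula at 3, 10, 30 or 100 μg/heart. Coronary flow measured by drop counter; graded by the lowest dose giving an increase of at least 0.5 mL/min.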

Canis familiaris [3] = test: Antihypertensive activity by the increase in the vertebral blood flow in anesthetized dogs expressed as duration of half of the maximum change in blood flow.; assay type: functional, Canis lupus familiaris; in short: as §1
Cavia porcellus [4] = species: Cavia porcellus; test: Increase in the coronary blood flow (CBF) was determined in isolated guinea pig heart at a dose of 100 ug/heart; assay type: functional; in short: as §2
Rattus norvegicus [5] = test: Hypotensive activity in SHR (spontaneously hypertensive rats) expressed as change in blood pressure(mmHg) after 4 hr dosing at a concentration of 30 mg/kg; assay type: functional
In short: (§3)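 Male spontaneously hypertensive rats, fasted 20 h. Compounds dissolved in deionized water and given orally (30 mg/kg; some at 100 mg/kg). Blood pressure measured by tail-cuff in conscious animals. Change (mmHg) taken from the predosing value at 1 and 4 h, or 1 and 5 h, after dosing. N = 3-6.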

Rattus norvegicus [6] = test: Change in blood pressure in spontaneously hypertensive rats 1 hr following 30 mg/kg p.o.; assay type: functional; details: route oral; in short: as §3

Row | SMILES | Potency ratio (Canis familiaris [1]) | Increase in CBF (Cavia porcellus [2]) [mL/min] | Half duration (Canis familiaris [3]) [min] | Increase in CBF (Cavia porcellus [4]) [mL/min] | Change in blood pressure (Rattus norvegicus [5]) [delta mmHg] | Change in blood pressure (Rattus norvegicus [6]) [delta mmHg] | Change in blood pressure (Rattus norvegicus [5]; 30 mg/kg) [delta mmHg] | Change in blood pressure (Rattus norvegicus [6]; 30 mg/kg) [delta mmHg]
1 | COc1ccc(C2Sc3cc(Cl)c(Cl)cc3N(CCN(C)C)C(=O)C2OC(C)=O)cc1.Cl (stereo not drawn) | 0.51 | >0.5 | 53 |  |  |  |  | 
2 | COc1ccc(C2Sc3cc(Cl)ccc3N(CCN(C)C)C(=O)C2OC(=O)c2ccc([N+](=O)[O-])cc2Cl)cc1 (single isomer, unassigned; (+)) | 0.08 |  | 118 | >0.5 |  |  |  | 
3 | Cc1ccc(C2Sc3cc(Cl)ccc3N(CCN(C)C)C(=O)C2O)cc1 (stereo not drawn) | 0.52 |  | 31 |  |  |  |  | 
4 | COc1ccc(C2Sc3cc(Cl)ccc3N(CCN(C)C)C(=O)C2OC(C)=O)cc1.Cl (stereo in doubt; 2b) | 1.15 | >0.5 | 69 |  |  |  |  | 
5 | CCN(C)CCN1C(=O)C(O)C(c2ccc(OC)cc2)Sc2cc(Cl)ccc21 (stereo not drawn) | 0.28 |  | 38 | >0.5 | -39.3 | -21.3 |  | 
6 | CC(=O)OC1C(=O)N(CCN(C)C)c2ccc(Cl)cc2SC1c1ccc(C)cc1 (stereo not drawn) | 0.37 |  | 61 |  |  |  |  | 
7 | CCCCC(=O)OC1C(=O)N(CCN(C)C)c2ccc(Cl)cc2SC1c1ccc(OC)cc1 (single isomer, unassigned; (+)) | 0.67 |  | 42 |  | -39 | -46 |  | 
8 | COc1ccc(C2Sc3cccc(Cl)c3N(CCN(C)C)C(=O)C2OC(C)=O)cc1.Cl (stereo not drawn) | 0.62 |  | 53 | >0.5 | -13.7 | -22 |  | 
9 | COc1ccc(C2Sc3ccc(Cl)cc3N(CCN(C)C)C(=O)C2OC(C)=O)cc1.Cl (stereo in doubt; (-)-2ll) | 0.03 |  | 12 | <0.5 |  |  |  | 
10 | COc1ccc(C2Sc3c(F)cccc3N(CCN(C)C)C(=O)C2OC(C)=O)cc1.Cl (stereo not drawn) | 0.34 |  | 43 | >0.5 | -60.3 | -39 |  | 
11 | CCCN(C)CCN1C(=O)C(O)C(c2ccc(OC)cc2)Sc2cc(Cl)ccc21 (stereo not drawn) | 0.24 |  | 35 | >0.5 | -27.3 | -20 |  | 
12 | COc1ccc(C2Sc3c(ccc(Cl)c3Cl)N(CCN(C)C)C(=O)C2OC(C)=O)cc1.Cl (stereo not drawn) | 0.35 |  | 156 | >0.5 |  |  |  | 
13 | COc1ccc(C2Sc3cc(Cl)ccc3N(CCN(C)C)C(=O)C2OC(C)=O)cc1.Cl (single isomer, unassigned; (-)) | 0.06 |  | 36 | <0.5 |  |  | -22.7 | -6
14 | COc1ccc(C2Sc3ccc(Cl)cc3N(CCN(C)C)C(=O)C2O)cc1 (single isomer, unassigned; (+)) | 0.17 |  | 24 | <0.5 |  |  |  | 
15 | COc1ccc(C2Sc3c(Cl)cccc3N(CCN(C)C)C(=O)C2O)cc1 (single isomer, unassigned; (-)) | 0.02 |  | 21 | <0.5 |  |  |  | 
16 | COc1ccc(C2Sc3ccc(Cl)cc3N(CCN(C)C)C(=O)C2OC(C)=O)cc1.Cl (single isomer, unassigned; (+)) | 0.93 |  | 29 | >0.5 |  |  |  | 
17 | COc1ccc(C2Sc3cc(Cl)ccc3N(CCN(C)C)C(=O)C2OC(=O)c2ccc([N+](=O)[O-])cc2)cc1 (stereo not drawn) | 0.05 |  | 75 | >0.5 |  |  |  | 
18 | COc1ccc(C2Sc3cc(Cl)ccc3N(CCN(C)C)C(=O)C2O)cc1 (single isomer, unassigned; (-)) | 0.02 |  | 23 | <0.5 |  |  | -20 | 1
19 | COc1ccc(C2Sc3cc(F)ccc3N(CCN(C)C)C(=O)C2OC(=O)c2ccc(C)cc2)cc1 (stereo not drawn) | 0.26 |  | 62 |  |  |  |  | 
20 | COc1ccc(C2Sc3cc(Cl)ccc3N(CCN(C)C)C(=O)C2O)cc1.Cl (stereo not drawn) | 0.76 |  | 39 | >0.5 |  |  |  | 
21 | CCOC(=O)OC1C(=O)N(CCN(C)C)c2ccc(F)cc2SC1c1ccc(OC)cc1 (stereo not drawn) | 0.16 |  | 33 | >0.5 |  |  |  | 

Row | SMILES | Potency ratio (Canis familiaris [1]) | Increase in CBF (Cavia porcellus [2]) [mL/min] | Half duration (Canis familiaris [3]) [min] | Increase in CBF (Cavia porcellus [4]) [mL/min] | Change in blood pressure (Rattus norvegicus [5]) [delta mmHg] | Change in blood pressure (Rattus norvegicus [6]) [delta mmHg] | Change in blood pressure (Rattus norvegicus [5]; 30 mg/kg) [delta mmHg] | Change in blood pressure (Rattus norvegicus [6]; 30 mg/kg) [delta mmHg]
22 | COc1ccc(C2Sc3cc(F)ccc3N(CCN(C)C)C(=O)C2OC(=O)c2ccc([N+](=O)[O-])cc2)cc1 (stereo not drawn) | 0.35 | >0.5 | 48 |  |  |  |  | 
23 | COc1ccc(C2Sc3cc(F)ccc3N(CCN(C)C)C(=O)C2O)cc1.Cl (stereo not drawn) | 0.37 |  | 40 | >0.5 |  |  |  | 
24 | COc1ccc(C2Sc3cc(Cl)c(Cl)cc3N(CCN(C)C)C(=O)C2O)cc1.Cl (stereo not drawn) | 0.29 |  | 36 | >0.5 |  |  |  | 
25 | COc1ccc(C2Sc3cc(Cl)ccc3N(CCN(C)C)C(=O)C2OC(=O)c2ccc(C)cc2)cc1 (stereo not drawn) | 0.33 |  | 140 |  |  |  |  | 
26 | COc1ccc(C2Sc3cc(Cl)ccc3N(CCN(C)C)C(=O)C2O)cc1 (single isomer, unassigned; (+)) | 0.94 |  | 46 | >0.5 |  |  | -51.7 | -13.3
27 | C=CCN(C)CCN1C(=O)C(O)C(c2ccc(OC)cc2)Sc2cc(Cl)ccc21 (single isomer, unassigned; (+)) | 0.23 |  | 34 |  |  |  |  | 
28 | CCCC(=O)OC1C(=O)N(CCN(C)C)c2ccc(Cl)cc2SC1c1ccc(OC)cc1 (single isomer, unassigned; (+)) | 0.8 |  | 41 |  | -28 | -30 |  | 
29 | COc1ccc(C2Sc3c(Cl)cccc3N(CCN(C)C)C(=O)C2OC(C)=O)cc1.Cl (single isomer, unassigned; (-)) | 0.06 |  | 22 | <0.5 |  |  |  | 
30 | COc1ccc(C2Sc3c(F)cccc3N(CCN(C)C)C(=O)C2O)cc1.Cl (stereo not drawn) | 0.14 |  | 33 | >0.5 |  |  |  | 
31 | CCN(C)CCN1C(=O)C(OC)C(c2ccc(OC)cc2)Sc2cc(Cl)ccc21 (single isomer, unassigned; (+)) | 0.5 |  | 41 |  |  |  |  | 
32 | COc1ccc(C2Sc3c(Cl)cccc3N(CCN(C)C)C(=O)C2OC(C)=O)cc1.Cl (single isomer, unassigned; (+)) | 0.83 |  | 74 |  | -54.3 | -73.7 |  | 
33 | COc1ccc(C2Sc3cc(Cl)ccc3N(CCN(C)C)C(=O)C2OC(C)=O)cc1.Cl (single isomer, unassigned; (+)) | 1.7 |  |  |  |  |  | -68 | -86
34 | C#CCN(C)CCN1C(=O)C(O)C(c2ccc(OC)cc2)Sc2cc(Cl)ccc21 (stereo not drawn) | 0.06 |  | 28 |  |  |  |  | 
35 | CCN(C)CCN1C(=O)C(OC(C)=O)C(c2ccc(OC)cc2)Sc2cc(Cl)ccc21 (stereo in doubt; 2o) | 0.74 |  | 60 |  |  |  |  | 
36 | Cc1ccc(C2Sc3cc(Cl)ccc3N(CCN(C)C)C(=O)C2OC(=O)c2ccc(Cl)cc2[N+](=O)[O-])cc1 (stereo not drawn) | 0.02 |  | 140 |  |  |  |  | 
37 | COc1ccc(C2Sc3cc(Cl)ccc3N(CCN(C)C)C(=O)C2OC(C)=O)cc1.Cl (stereo in doubt; 2w) | 0.01 |  | 31 |  |  |  |  | 
38 | Cc1ccc(C2Sc3cc(Cl)ccc3N(CCN(C)C)C(=O)C2OC(=O)c2ccc([N+](=O)[O-])cc2Cl)cc1 (stereo not drawn) | 0.05 |  | 156 |  |  |  |  | 
39 | CCN(CC)CCN1C(=O)C(OC(C)=O)C(c2ccc(OC)cc2)Sc2cc(Cl)ccc21 (stereo not drawn) | 0.55 |  | 48 | >0.5 |  |  |  | 
40 | CCN(CC)CCN1C(=O)C(O)C(c2ccc(OC)cc2)Sc2cc(Cl)ccc21 (single isomer, unassigned; (+)) | 0.32 |  | 31 | >0.5 |  |  |  | 
41 | COc1ccc(C2Sc3cc(F)ccc3N(CCN(C)C)C(=O)C2OC(C)=O)cc1.Cl (stereo not drawn) | 0.37 |  | 71 | >0.5 | -50 | -64 |  | 
42 | Cc1ccc(C2Sc3cc(Cl)ccc3N(CCN(C)C)C(=O)C2OC(=O)c2ccc([N+](=O)[O-])cc2)cc1 (stereo not drawn) | 0.08 |  | 84 |  |  |  |  | 
